Reference: publication PMC3674249 (Nature Communications, 2013)
Entries after “also recorded” stand apart in the source; their conditions may differ. Blank lines part the entries; values can stand above or below the compound they belong to.

Tests used:
ChEH [1] = target: T1, ChEH (Homo sapiens, UniProt Q15125+Q9UBM7); test: ChEH activity in whole MCF-7 cells; assay type: cell-based; settings: for IC50 of ChEH inhibition, fold higher than DDA / ChEH inhibition (in words): MCF-7 cells
How it was run: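 Whole MCF-7 cells were grown in RPMI with 5% FBS. Conversion to [14C]-CT was resolved by TLC and quantified by densitometry. IC50 came from dose–response curves, as mean±s.e.m. of three independent experiments.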

ChEH [2] = settings: microsomes from rat liver; cited from earlier work
ChEH [3] = target: T2, ChEH (Mus musculus, UniProt O88455+P70245); test: ChEH activity in murine melanoma B16F10 cells; assay type: cell-based
T2 sequence (P70245 1-230): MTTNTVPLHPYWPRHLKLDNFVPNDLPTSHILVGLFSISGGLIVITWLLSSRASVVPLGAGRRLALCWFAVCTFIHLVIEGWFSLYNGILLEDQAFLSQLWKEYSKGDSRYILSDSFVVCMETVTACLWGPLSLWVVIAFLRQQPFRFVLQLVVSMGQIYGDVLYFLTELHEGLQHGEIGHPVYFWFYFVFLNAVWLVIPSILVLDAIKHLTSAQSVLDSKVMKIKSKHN
T2 sequence (O88455 1-471): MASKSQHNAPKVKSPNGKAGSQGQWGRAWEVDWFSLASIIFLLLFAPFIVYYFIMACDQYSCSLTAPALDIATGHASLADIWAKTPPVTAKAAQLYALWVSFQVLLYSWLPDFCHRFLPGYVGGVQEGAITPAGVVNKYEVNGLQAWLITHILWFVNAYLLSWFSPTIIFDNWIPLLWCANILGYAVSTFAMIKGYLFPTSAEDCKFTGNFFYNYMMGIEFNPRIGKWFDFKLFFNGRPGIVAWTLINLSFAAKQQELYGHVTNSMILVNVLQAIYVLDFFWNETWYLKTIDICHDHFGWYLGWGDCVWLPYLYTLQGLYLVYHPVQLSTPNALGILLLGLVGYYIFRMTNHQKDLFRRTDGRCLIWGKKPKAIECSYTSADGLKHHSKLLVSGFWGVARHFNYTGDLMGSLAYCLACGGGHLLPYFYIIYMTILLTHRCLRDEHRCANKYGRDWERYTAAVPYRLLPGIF

ChEH [4] = target: T1, ChEH; test: ChEH activity in human melanoma SK-Mel-28 cells; assay type: cell-based
ChEH [5] = target: T2, ChEH; test: ChEH activity in murine mammary TSA cells; assay type: cell-based
TS/A mammary tumours = TS/A mammary tumours implanted s.c. into immunocompetent mice; assay type: in vivo, mouse
How it was run: (§1)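 Female mice, 6–8 weeks old, held specific-pathogen-free after 2 weeks quarantine. Strains were C57BL/6 for B16F10 and BALB/c for TS/A. 35,000 exponentially growing cells in 150 μl PBS were implanted s.c. into the flank. Dosing was s.c. every 5 days from implantation day, with a s.c. vehicle control (n=10 per group). Survival was by Kaplan–Meier with log-rank test.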

ER = test: ER-dependent transcriptional activity; assay type: cell-based, human; settings: MELN cells; for inhibition of luciferase stimulation by E2 (ER antagonism): with 10 nM E2, Tam 1 μM
B16F10 melanoma tumours = B16F10 melanoma tumours implanted s.c. into immunocompetent mice; assay type: in vivo, mouse
How it was run: as §1

TS/A cells = test: TS/A cell differentiation in vitro; assay type: cell-based, mouse; settings: 24 h
rat mEH = target: T3, rat mEH (Rattus norvegicus, UniProt P07687); test: mEH activity assay; assay type: biochemical
T3 sequence (P07687 1-455): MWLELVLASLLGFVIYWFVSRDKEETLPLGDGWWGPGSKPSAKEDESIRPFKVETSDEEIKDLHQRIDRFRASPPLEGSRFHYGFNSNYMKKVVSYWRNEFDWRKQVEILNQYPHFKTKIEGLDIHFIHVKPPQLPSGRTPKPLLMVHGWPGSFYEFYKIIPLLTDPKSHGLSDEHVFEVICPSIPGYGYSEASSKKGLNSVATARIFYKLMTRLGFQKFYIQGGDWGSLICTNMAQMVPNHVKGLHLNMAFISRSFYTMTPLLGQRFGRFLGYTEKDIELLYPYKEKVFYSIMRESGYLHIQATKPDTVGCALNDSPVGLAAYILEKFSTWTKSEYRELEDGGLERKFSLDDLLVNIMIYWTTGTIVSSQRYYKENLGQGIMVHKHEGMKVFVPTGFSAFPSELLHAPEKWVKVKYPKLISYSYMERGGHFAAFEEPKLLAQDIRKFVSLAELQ

Human sEH = target: T4, Human sEH (Homo sapiens, UniProt P34913); test: sEH activity assay; assay type: biochemical
T4 sequence (P34913 1-555): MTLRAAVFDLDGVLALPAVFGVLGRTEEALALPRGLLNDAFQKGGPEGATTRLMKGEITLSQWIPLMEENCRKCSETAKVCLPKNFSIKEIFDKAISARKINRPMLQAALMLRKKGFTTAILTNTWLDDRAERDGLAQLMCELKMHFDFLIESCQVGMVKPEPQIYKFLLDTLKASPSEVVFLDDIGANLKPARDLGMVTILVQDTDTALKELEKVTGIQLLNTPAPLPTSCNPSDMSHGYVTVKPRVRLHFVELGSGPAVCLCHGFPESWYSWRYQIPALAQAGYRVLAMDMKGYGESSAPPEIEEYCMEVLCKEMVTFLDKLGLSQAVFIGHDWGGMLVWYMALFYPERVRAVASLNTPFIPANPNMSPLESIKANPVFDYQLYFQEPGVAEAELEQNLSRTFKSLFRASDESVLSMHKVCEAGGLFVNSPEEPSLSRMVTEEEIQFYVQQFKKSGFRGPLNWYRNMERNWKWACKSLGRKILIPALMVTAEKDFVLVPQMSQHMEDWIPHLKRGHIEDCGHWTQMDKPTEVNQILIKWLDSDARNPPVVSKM

ChEH [6] = target: T1, ChEH; test: Modality of ChEH inhibition in MCF-7 cell extracts; assay type: biochemical; settings: MCF-7 cell extracts, 0.5, 1 and 5 μM DDA; Km increased, Vmax unchanged
B16F10 cells = test: B16F10 cell differentiation in vitro; assay type: cell-based, mouse; settings: 24 h
mouse brain homogenate = test: DDA neosynthesis assay; assay type: biochemical; settings: 2 μM [14C]-5,6α-EC, His 0.5–200 μM, 37 °C, 10 min
[7] = TS/A tumours, DDA 3.7 μg kg−1, 30 days
[8] = B16F10, treated every 5 days from day of implantation, DDA 0.37 μg kg−1 s.c.

T1 sequence (Q15125 whole entry): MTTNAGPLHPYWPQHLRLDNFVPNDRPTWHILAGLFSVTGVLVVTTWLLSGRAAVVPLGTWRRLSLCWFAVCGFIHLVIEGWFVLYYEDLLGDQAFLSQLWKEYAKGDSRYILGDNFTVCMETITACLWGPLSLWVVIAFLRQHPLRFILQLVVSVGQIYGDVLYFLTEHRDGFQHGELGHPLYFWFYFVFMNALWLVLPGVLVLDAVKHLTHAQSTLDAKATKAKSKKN
T1 sequence (Q9UBM7 whole entry): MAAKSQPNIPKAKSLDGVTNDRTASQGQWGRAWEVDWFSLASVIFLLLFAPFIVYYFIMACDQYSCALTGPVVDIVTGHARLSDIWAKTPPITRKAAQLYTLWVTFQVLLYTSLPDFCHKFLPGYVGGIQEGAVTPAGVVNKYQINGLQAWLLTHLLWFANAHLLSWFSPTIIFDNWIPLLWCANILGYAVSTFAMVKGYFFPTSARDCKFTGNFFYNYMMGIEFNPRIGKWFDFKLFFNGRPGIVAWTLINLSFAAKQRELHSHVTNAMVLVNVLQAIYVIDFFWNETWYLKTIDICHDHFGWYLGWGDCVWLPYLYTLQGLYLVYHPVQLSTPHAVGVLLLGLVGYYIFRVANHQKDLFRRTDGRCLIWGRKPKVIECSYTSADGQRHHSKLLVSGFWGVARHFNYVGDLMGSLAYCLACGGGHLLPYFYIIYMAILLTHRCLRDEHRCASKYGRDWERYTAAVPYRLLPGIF

- IC50 (ChEH [1]): 5090 ± 1400 nM
- IC50 of ChEH inhibition, fold higher than DDA (ChEH [1]): 42 fold
SMILES: CC(C)CCC[C@@H](C)[C@H]1CC[C@H]2[C@@H]3C(=O)C=C4C[C@@H](O)CC[C@]4(C)[C@H]3CC[C@]12C [7-ketocholesterol]
- ChEH inhibition (in words) (ChEH [2]): inhibited ChEH in microsomes from rat liver

- IC50 (ChEH [1]): 12000 ± 2900 nM
- IC50 of ChEH inhibition, fold higher than DDA (ChEH [1]): 100 fold
SMILES: CC(C)CCC[C@@H](C)[C@H]1CC[C@H]2[C@@H]3[C@H](O)C=C4C[C@@H](O)CC[C@]4(C)[C@H]3CC[C@]12C [Compound 7α-OHCh, 7α-hydroxycholesterol]
- ChEH inhibition (in words) (ChEH [2]): inhibited ChEH in microsomes from rat liver

- ChEH inhibition (in words) (ChEH [1]): unable to inhibit ChEH
SMILES: C[C@H](CCCC(C)(C)O)[C@H]1CC[C@H]2[C@@H]3CC=C4C[C@@H](O)CC[C@]4(C)[C@H]3CC[C@]12C [Compound 25-OHCh]
- ChEH inhibition (in words) (ChEH [2]): did not inhibit ChEH

- ChEH inhibition (in words) (ChEH [1]): did not inhibit ChEH activity
- ChEH inhibition (in words) (ChEH [3]; B16F10 cells): inactive against ChEH
- ChEH inhibition (in words) (ChEH [4]; SK-Mel-28 cells): inactive against ChEH
- ChEH inhibition (in words) (ChEH [5]; TSA cells): inactive against ChEH
SMILES: CC(C)CCC[C@@H](C)[C@H]1CC[C@H]2[C@@H]3C[C@@H](n4cncc4CCN)[C@@]4(O)C[C@@H](O)CC[C@]4(C)[C@H]3CC[C@]12C [Compound C17, 5α-hydroxy-6β-[5-(2-amino-ethyl)-imidazol-1-yl]-cholestan-3β-ol]

SMILES: CC(C)CCC[C@@H](C)[C@H]1CC[C@H]2[C@@H]3C[C@@H](NCCc4c[nH]cn4)[C@@]4(O)C[C@@H](O)CC[C@]4(C)[C@H]3CC[C@]12C [DDA, 5α-Hydroxy-6β-[2-(1H-imidazol-4-yl)-ethylamino]-cholestan-3β-ol]
- MFGE8/lactadherin expression in tumour sections (immunohistochemistry) (TS/A mammary tumours; [7]): increased expression of milk fat globule (MFGE8)/lactadherin
- neutral lipid droplets in tumour sections (ORO) (TS/A mammary tumours; [7]): increased accumulation of neutral lipid droplets
- intra-tumour immune cell infiltration (CD3, CD11c) (TS/A mammary tumours; TS/A tumours, DDA 3.7 μg/kg, 30 days): increased infiltration of CD3^+ T lymphocytes and CD11c^+ dendritic cells
- animal survival at day 50 (TS/A mammary tumours; TS/A, treated every 5 days from day of implantation, DDA 0.37 μg kg−1 s.c.): 60%
- IC50 (ChEH [1]): 120 ± 20 nM
- stimulation of luciferase expression (ER agonism) (ER; increasing concentrations, without E2): did not stimulate the expression of luciferase
- inhibition of luciferase stimulation by E2 (ER antagonism) (ER): did not inhibit luciferase stimulation by 17β-estradiol
- survivors at day 50 (B16F10 melanoma tumours; [8]): 40%
- tumour growth vs control (B16F10 melanoma tumours; [8]): significantly inhibited tumour growth
- melanin production in tumour sections (Masson–Fontana) (B16F10 melanoma tumours; B16F10 tumours, DDA 3.7 μg kg−1, 23 days): increased production of melanin
- intra-tumour immune cell infiltration (CD3, CD11c) (B16F10 melanoma tumours; B16F10 tumours, DDA 3.7 μg/kg, 23 days): increased infiltration of CD3^+ T lymphocytes and CD11c^+ dendritic cells
- increase in ORO staining of neutral lipid droplets vs vehicle (TS/A cells; 1 μM DDA): 2.4 fold
- increase in intracellular triglycerides vs vehicle (TS/A cells; 1 μM DDA): 7 fold
- MFGE8/lactadherin (immunostaining, flow cytometry) (TS/A cells; 2.5 μM DDA): increased
- increase in ORO staining of neutral lipid droplets vs vehicle (TS/A cells; 2.5 μM DDA): 3 fold
- increase in intracellular triglycerides vs vehicle (TS/A cells; 2.5 μM DDA): 9 fold
- IC50 (ChEH [3]): 252 ± 81 nM
- mEH inhibition (in words) (rat mEH): did not inhibit these enzymes; also recorded: not an inhibitor
- sEH inhibition (in words) (Human sEH): did not inhibit these enzymes; also recorded: not an inhibitor
- modality of ChEH inhibition (ChEH [6]): competitive
- IC50 (ChEH [4]): 72 ± 15 nM
- IC50 (ChEH [5]): 284 ± 70 nM
- melanin content (B16F10 cells): increased in a concentration-dependent manner up to 2.5 μM DDA
- tyrosinase activity (B16F10 cells): increased activity of tyrosinase

SMILES: NCCc1c[nH]cn1 [His, histamine]
- apparent Vmax of DDA formation (mouse brain homogenate): 0.12±0.04 pmol per mg protein per min

SMILES: CC/C(=C(\c1ccccc1)c1ccc(OCCN(C)C)cc1)c1ccccc1 [Tam, Tamoxifen, reference compound]
- inhibition of luciferase stimulation by E2 (ER antagonism) (ER): completely inhibited luciferase expression
